According to paper PMC3253265 (Immunity, 2011):

Legend:
42F3 T cells [1] = format: cell-based; settings: recombinant H2-L^d-Ig dimers, CD8+ 42F3 T cells, IL-2 release
Procedure, shortened: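 CD8+ 42F3 hybridoma transfectants were stimulated with recombinant H2-Ld-Ig dimers loaded with peptide instead of APC-presented peptide. IL-2 release was read by ELISA. Anti-CD3 (2C11) and/or native peptide controlled IL-2 sensitivity. No-peptide and irrelevant H2-Ld MCMV epitope controls covered peptide-independent IL-2.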

42F3 T cells [2] = format: cell-based; settings: CD8+ and CD8− 42F3 T cell lines, peptide-loaded APCs, up to 100μM peptide
42F3 TCR [3] = assay: Fluorescent 42F3-tetramer staining of peptide-loaded APCs; format: cell-based
Procedure, shortened: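 Tetramers were made by complexing C-terminally biotinylated recombinant 42F3 TCR with PE-labelled streptavidin. They were used to stain peptide-loaded APCs, with fluorescence read by flow cytometry. Staining was compared against SPR-derived 3D affinities of the pMHC ligands.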

[4] = system: 42F3 TCR on CD8αβ− 42F3 T cells; format: binding
Procedure, shortened: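 42F3 hybridoma transfectants supplied the TCR. RBCs were biotinylated with biotin-X-NHS and then bound to streptavidin. Borosilicate beads were cleaned, silanized and reacted with streptavidin-maleimide. Both carried […] biotin-tagged single-chain H2-Ld-peptide complexes, the same ones used for SPR. Flow cytometry measured site densities of TCR on cells and pMHC on RBC or beads. Micropipette adhesion frequency and thermal fluctuation assays were run.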

42F3 TCR [5] = assay: SPR; format: binding, mouse; settings: sc H2-L^d constructs
42F3 T cells [6] = assay: Fluorescent sc H2-L^d-tetramer staining of 42F3 T cells; format: cell-based
42F3 T cells [7] = assay: p3A1 antagonist assay; format: cell-based; settings: 42F3 T cells stimulated with 100nM p4B3, range of p3A1 concentrations, same APC
Procedure, shortened: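 Antagonism assay: 42F3 hybridoma cells were stimulated with an agonist peptide at 100nM. The test peptide was added over a range of concentrations, and IL-2 production was read by ELISA. Anti-CD3 (2C11) and/or native peptide served as IL-2 sensitivity controls. No peptide and an irrelevant H2-Ld MCMV epitope controlled for peptide-independent IL-2.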

With SPLDSLWWI [p3A1] the “stimulation of 42F3 T cells by peptide-loaded H2-L^d-Ig dimers” value (42F3 T cells [1]) was “failed to stimulate”, the IL-2 response (42F3 T cells [2]) was “failed to induce a strong IL-2 response” and the “42F3-tetramer staining of peptide-loaded APCs” value (42F3 TCR [3]) was “stain”. The 2D-Ackon [4] was “weak”, the “2D-koff, rank among the peptides” value ([4]; H2-L^d-peptide) was “slowest 2D-koff” and the “SPR derived 3D affinity (KA), rank among the peptides” value (42F3 TCR [5]) was “highest affinity”. For the same sequence, the “H2-L^d-peptide-tetramer staining of 42F3 T cells” value (42F3 T cells [6]) was “did not stain” and the “effect on agonist (p4B3) induced activation” value (42F3 T cells [7]) was “not influenced”.
